In ChEMBL document CHEMBL4689842, “EUbOPEN Chemogenomics Library wave 1” (2021):

Test system: HEK-293T
Assay: Multiplex assay against HEK293T;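 as to Population Tubulin-Different-Phenotype (%): share of the cells with healthy nuclei that show this phenotype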
Format: toxicity, cell-based
Conditions: human
How it was run: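 Tubulin, mitochondrial-mass and membrane-permeability phenotypes are per cents of healthy-nucleus cells. Cells were gated by CellPathfinder machine learning into Hoechst high-intensity objects or normal cells, normal cells into healthy, pyknosed or fragmented nuclei, and pyknosed cells into mitotic or apoptotic. Before that, live cells stained at seeding with Hoechst33342, BioTracker Green Microtubule Cytoskeleton Dye, MitoTracker Red and Annexin V Alexa Fluor 680 were imaged on a CQ1 microscope at 37°C and 5% CO2 after compound addition.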

[1] = 12 h, 1 µM, compound concentration 1 uM, replicate 1
[2] = 12 h, 1 µM, compound concentration 1 uM, replicate 2
[3] = 12 h, 10 µM, compound concentration 10 uM, replicate 1
[4] = 12 h, 10 µM, compound concentration 10 uM, replicate 2
[5] = 24 h, 1 µM, compound concentration 1 uM, replicate 1
[6] = 24 h, 1 µM, compound concentration 1 uM, replicate 2
[7] = 24 h, 10 µM, compound concentration 10 uM, replicate 1
[8] = 24 h, 10 µM, compound concentration 10 uM, replicate 2
[9] = 48 h, 1 µM, compound concentration 1 uM, replicate 1
[10] = 48 h, 1 µM, compound concentration 1 uM, replicate 2
[11] = 48 h, 10 µM, compound concentration 10 uM, replicate 1
[12] = 48 h, 10 µM, compound concentration 10 uM, replicate 2

With `COc1cc(Nc2nccc(-c3cnn4nc(OC)ccc34)n2)cc(C(F)(F)F)c1` the “Population Apoptotic (%)” value [1] was 47%, the “Population Fragmented Nuclei (%)” value [1] was 16% and the “Population Healthy Nuclei (%)” value [1] was 19%. For the same compound, the “Population Hoechst High Intensity Objects (%)” value [1] was 13%, the “Population Membrane Permeable-Phenotype (%)” value [1] was 2% and the “Population Mitochondria Different-Phenotype (%)” value [1] was 77%. For the same compound, the “Population Mitotic Cells (%)” value [1] was 52%, the “Population Normal (%)” value [1] was 86% and the “Population Pyknosed Nuclei (%)” value [1] was 64%. For the same compound, the “Population Tubulin-Different-Phenotype (%)” value [1] was 30%, the “Total Cell Count” value [1] was 214 and the “Population Apoptotic (%)” value [2] was 7%. For the same compound, the “Population Fragmented Nuclei (%)” value [2] was 6%, the “Population Healthy Nuclei (%)” value [2] was 44% and the “Population Hoechst High Intensity Objects (%)” value [2] was 1%. The “Population Membrane Permeable-Phenotype (%)” value [2] was 11%, the “Population Mitochondria Different-Phenotype (%)” value [2] was 14% and the “Population Mitotic Cells (%)” value [2] was 92%. For the same compound, the “Population Normal (%)” value [2] was 98%, the “Population Pyknosed Nuclei (%)” value [2] was 48% and the “Population Tubulin-Different-Phenotype (%)” value [2] was 17%. The “Total Cell Count” value [2] was 192, the “Population Apoptotic (%)” value [3] was 68% and the “Population Fragmented Nuclei (%)” value [3] was 33%. The “Population Healthy Nuclei (%)” value [3] was 21%, the “Population Hoechst High Intensity Objects (%)” value [3] was 24% and the “Population Membrane Permeable-Phenotype (%)” value [3] was 7%. The “Population Mitochondria Different-Phenotype (%)” value [3] was 86%, the “Population Mitotic Cells (%)” value [3] was 31% and the “Population Normal (%)” value [3] was 75%. The “Population Pyknosed Nuclei (%)” value [3] was 44%, the “Population Tubulin-Different-Phenotype (%)” value [3] was 36% and the “Total Cell Count” value [3] was 317. For the same compound, the “Population Apoptotic (%)” value [4] was 21%, the “Population Fragmented Nuclei (%)” value [4] was 6% and the “Population Healthy Nuclei (%)” value [4] was 34%. The “Population Hoechst High Intensity Objects (%)” value [4] was 11%, the “Population Membrane Permeable-Phenotype (%)” value [4] was 4% and the “Population Mitochondria Different-Phenotype (%)” value [4] was 37%. The “Population Mitotic Cells (%)” value [4] was 78%, the “Population Normal (%)” value [4] was 88% and the “Population Pyknosed Nuclei (%)” value [4] was 59%. For the same compound, the “Population Tubulin-Different-Phenotype (%)” value [4] was 33%, the “Total Cell Count” value [4] was 275 and the “Population Apoptotic (%)” value [5] was 47%. For the same compound, the “Population Fragmented Nuclei (%)” value [5] was 16%, the “Population Healthy Nuclei (%)” value [5] was 22% and the “Population Hoechst High Intensity Objects (%)” value [5] was 20%. For the same compound, the “Population Membrane Permeable-Phenotype (%)” value [5] was 2%, the “Population Mitochondria Different-Phenotype (%)” value [5] was 76% and the “Population Mitotic Cells (%)” value [5] was 52%. The “Population Normal (%)” value [5] was 79%, the “Population Pyknosed Nuclei (%)” value [5] was 61% and the “Population Tubulin-Different-Phenotype (%)” value [5] was 35%. For the same compound, the “Total Cell Count” value [5] was 221, the “Population Apoptotic (%)” value [6] was 8% and the “Population Fragmented Nuclei (%)” value [6] was 6%. The “Population Healthy Nuclei (%)” value [6] was 65%, the “Population Hoechst High Intensity Objects (%)” value [6] was 3% and the “Population Membrane Permeable-Phenotype (%)” value [6] was 9%. The “Population Mitochondria Different-Phenotype (%)” value [6] was 11%, the “Population Mitotic Cells (%)” value [6] was 91% and the “Population Normal (%)” value [6] was 96%. For the same compound, the “Population Pyknosed Nuclei (%)” value [6] was 27%, the “Population Tubulin-Different-Phenotype (%)” value [6] was 17% and the “Total Cell Count” value [6] was 252. For the same compound, the “Population Apoptotic (%)” value [7] was 75%, the “Population Fragmented Nuclei (%)” value [7] was 33% and the “Population Healthy Nuclei (%)” value [7] was 20%. The “Population Hoechst High Intensity Objects (%)” value [7] was 23%, the “Population Membrane Permeable-Phenotype (%)” value [7] was 1% and the “Population Mitochondria Different-Phenotype (%)” value [7] was 84%. For the same compound, the “Population Mitotic Cells (%)” value [7] was 24%, the “Population Normal (%)” value [7] was 76% and the “Population Pyknosed Nuclei (%)” value [7] was 46%. For the same compound, the “Population Tubulin-Different-Phenotype (%)” value [7] was 39%, the “Total Cell Count” value [7] was 330 and the “Population Apoptotic (%)” value [8] was 23%. For the same compound, the “Population Fragmented Nuclei (%)” value [8] was 7%, the “Population Healthy Nuclei (%)” value [8] was 55% and the “Population Hoechst High Intensity Objects (%)” value [8] was 13%. The “Population Membrane Permeable-Phenotype (%)” value [8] was 4%, the “Population Mitochondria Different-Phenotype (%)” value [8] was 45% and the “Population Mitotic Cells (%)” value [8] was 76%. For the same compound, the “Population Normal (%)” value [8] was 86%, the “Population Pyknosed Nuclei (%)” value [8] was 36% and the “Population Tubulin-Different-Phenotype (%)” value [8] was 42%. The “Total Cell Count” value [8] was 293, the “Population Apoptotic (%)” value [9] was 62% and the “Population Fragmented Nuclei (%)” value [9] was 18%. For the same compound, the “Population Healthy Nuclei (%)” value [9] was 25%, the “Population Hoechst High Intensity Objects (%)” value [9] was 21% and the “Population Membrane Permeable-Phenotype (%)” value [9] was 2%. The “Population Mitochondria Different-Phenotype (%)” value [9] was 41%, the “Population Mitotic Cells (%)” value [9] was 37% and the “Population Normal (%)” value [9] was 78%. For the same compound, the “Population Pyknosed Nuclei (%)” value [9] was 56%, the “Population Tubulin-Different-Phenotype (%)” value [9] was 18% and the “Total Cell Count” value [9] was 219. For the same compound, the “Population Apoptotic (%)” value [10] was 4%, the “Population Fragmented Nuclei (%)” value [10] was 5% and the “Population Healthy Nuclei (%)” value [10] was 83%. For the same compound, the “Population Hoechst High Intensity Objects (%)” value [10] was 3%, the “Population Membrane Permeable-Phenotype (%)” value [10] was 5% and the “Population Mitochondria Different-Phenotype (%)” value [10] was 6%. The “Population Mitotic Cells (%)” value [10] was 95%, the “Population Normal (%)” value [10] was 96% and the “Population Pyknosed Nuclei (%)” value [10] was 10%. The “Total Cell Count” value [10] was 465, the “Population Apoptotic (%)” value [11] was 74% and the “Population Fragmented Nuclei (%)” value [11] was 39%. For the same compound, the “Population Healthy Nuclei (%)” value [11] was 24%, the “Population Hoechst High Intensity Objects (%)” value [11] was 25% and the “Population Membrane Permeable-Phenotype (%)” value [11] was 0%. The “Population Mitochondria Different-Phenotype (%)” value [11] was 86%, the “Population Mitotic Cells (%)” value [11] was 25% and the “Population Normal (%)” value [11] was 74%. For the same compound, the “Population Pyknosed Nuclei (%)” value [11] was 36%, the “Population Tubulin-Different-Phenotype (%)” value [11] was 56% and the “Total Cell Count” value [11] was 331. For the same compound, the “Population Apoptotic (%)” value [12] was 42%, the “Population Fragmented Nuclei (%)” value [12] was 7% and the “Population Healthy Nuclei (%)” value [12] was 63%. The “Population Hoechst High Intensity Objects (%)” value [12] was 9%, the “Population Membrane Permeable-Phenotype (%)” value [12] was 2% and the “Population Mitochondria Different-Phenotype (%)” value [12] was 35%. The “Population Mitotic Cells (%)” value [12] was 57%, the “Population Normal (%)” value [12] was 90% and the “Population Pyknosed Nuclei (%)” value [12] was 28%. For the same compound, the “Population Tubulin-Different-Phenotype (%)” value [12] was 39% and the “Total Cell Count” value [12] was 297.
